Columns and labels:
LoVo cells [1] = assay: Hoechst 33258 staining, morphological analysis of cell death mode; type: cell-based, human; details: 48 h with IC50
Procedure, shortened: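 LoVo cells were seeded at 5 × 10⁴ per well on tissue-culture slides, grown 24 h and washed twice with PBS. They were then treated with test compound, stained 5 min with 10 μg mL⁻¹ Hoechst 33258 in PBS, and examined for nuclear morphology by confocal microscopy at 40× and 10×.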

LoVo spheroids = assay: 3D spheroid culture, acid phosphatase; type: cell-based, human; details: read-out: IC50 (μM) ± S.D., LoVo spheroids; 3D spheroids, 72 h, APH assay
Procedure, shortened: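 LoVo spheroids formed from 2.5 × 10³ cells per well in round-bottom non-treated wells, in phenol red free F-12 HAMs medium with 10% fetal calf serum plus 20% methyl cellulose stock solution. Test compound added from DMSO stock (final DMSO 0.5%) at increasing concentrations for 72 h. Viability by modified acid phosphatase assay at 405 nm. IC50 from 4-parameter logistic fit; means of at least three independent experiments.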

B-CPAP cells = assay: MTT cytotoxicity, 72 h, B-CPAP thyroid cancer cells; type: cell-based, human; details: read-out: IC50 (μM) ± S.D., B-CPAP, MTT test
Procedure, shortened: (§1)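 Cells were kept in log phase at 37 °C, 5% CO₂, in RPMI-1640 with 10% fetal calf serum, penicillin/streptomycin and 2 mM L-glutamine. […] MTT read-out after 72 h exposure, absorbance 570 nm versus untreated wells. IC50 from 4-parameter logistic model; means of at least three independent experiments.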

U-1285 cells = assay: MTT cytotoxicity, 72 h, U-1285 small cell lung cancer cells; type: cell-based, human; details: read-out: IC50 (μM) ± S.D., U-1285, MTT test
Procedure, shortened: as §1

MCF-7 cells = assay: MTT cytotoxicity, 72 h, MCF-7 breast cancer cells; type: cell-based, human; details: read-out: IC50 (μM) ± S.D., MCF-7, MTT test
Procedure, shortened: as §1

LoVo cells [2] = assay: MTT cytotoxicity, 72 h, LoVo colon cancer cells; type: cell-based, human; details: read-out: IC50 (μM) ± S.D., LoVo, MTT test, 2D monolayer
Procedure, shortened: as §1

PSN-1 cells = assay: MTT cytotoxicity, 72 h, PSN-1 pancreatic cancer cells; type: cell-based, human; details: read-out: IC50 (μM) ± S.D., PSN-1, MTT test
Procedure, shortened: as §1

[3] = test system: human cancer cell line panel; assay: MTT cytotoxicity across the in-house human cancer cell line panel; type: cell-based; details: MTT test, 72 h
Procedure, shortened: as §1

LoVo OXP cells = assay: MTT cytotoxicity, 72 h, oxaliplatin-resistant LoVo OXP colon cancer cells; type: cell-based, human
Procedure, shortened: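 Oxaliplatin-resistant LoVo OXP subline obtained by growing LoVo cells in increasing oxaliplatin concentrations, with 17 months of resistant-clone selection. Paired with parental LoVo cells in RPMI-1640 with 10% fetal calf serum and 2 mM L-glutamine. 72 h MTT exposure with test compound in DMSO (final 0.5%), absorbance 570 nm. IC50 fitted by 4-parameter logistic model from at least three independent experiments.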

HEK-293 cells = assay: MTT cytotoxicity, 72 h, non-tumor HEK-293 embryonic kidney cells; type: cell-based, human
[4] = biological target: protein disulfide isomerase (PDI) (Homo sapiens, UniProt P07237); assay: Cell-free PDI inhibition; type: biochemical
Sequence of protein disulfide isomerase (PDI) (P07237 18-508): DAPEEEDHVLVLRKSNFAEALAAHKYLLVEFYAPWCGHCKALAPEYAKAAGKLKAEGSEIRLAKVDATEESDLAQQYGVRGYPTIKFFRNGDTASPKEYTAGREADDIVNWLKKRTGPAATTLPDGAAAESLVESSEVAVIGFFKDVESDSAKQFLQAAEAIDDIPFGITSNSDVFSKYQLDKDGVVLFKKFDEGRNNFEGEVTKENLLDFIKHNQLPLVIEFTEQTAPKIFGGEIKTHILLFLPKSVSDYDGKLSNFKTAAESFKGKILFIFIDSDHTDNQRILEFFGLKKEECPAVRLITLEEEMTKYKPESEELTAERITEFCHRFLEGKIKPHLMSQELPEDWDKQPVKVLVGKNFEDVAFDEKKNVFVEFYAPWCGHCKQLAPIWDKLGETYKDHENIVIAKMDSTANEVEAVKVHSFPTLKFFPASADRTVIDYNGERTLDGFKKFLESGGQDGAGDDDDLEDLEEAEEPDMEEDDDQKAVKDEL

SMILES: N.N.[Cl][Pt][Cl] [Cisplatin, cisplatin, reference compound]
- morphological changes (cell death mode) (LoVo cells [1]): classical morphological features of apoptosis induction
- IC50 (LoVo spheroids): 60.6 ± 6.3 µM
- IC50 (B-CPAP cells): 18.5 ± 4.1 µM
- IC50 (U-1285 cells): 2.1 ± 0.8 µM
- IC50 (MCF-7 cells): 13.9 ± 1.3 µM
- IC50 (LoVo cells [2]): 7.6 ± 1.5 µM
- IC50 (PSN-1 cells): 12.1 ± 2.8 µM

SMILES: Cc1cc(C)n(C(C(=O)OC(C)C)n2nc(C)cc2C)n1 [L^2OiPr, [HC(3,5-Me2pz)2COO^iPr]]
- cytotoxic effect against all tested cancer cell lines [3]: completely ineffective
- IC50 (B-CPAP cells): > 50 µM
- IC50 (U-1285 cells): > 50 µM
- IC50 (MCF-7 cells): > 50 µM
- IC50 (LoVo cells [2]): > 50 µM
- IC50 (PSN-1 cells): > 50 µM

SMILES: CC(C)OC(=O)C(n1cccn1)n1cccn1 [L^OiPr, [HC(pz)2COO^iPr]]
- cytotoxic effect against all tested cancer cell lines [3]: completely ineffective
- IC50 (B-CPAP cells): > 50 µM
- IC50 (U-1285 cells): > 50 µM
- IC50 (MCF-7 cells): > 50 µM
- IC50 (LoVo cells [2]): > 50 µM
- IC50 (PSN-1 cells): > 50 µM

SMILES: O=C1[O][Pt]2([NH][C@@H]3CCCC[C@H]3[NH]2)[O]C1=O [Oxaliplatin, oxaliplatin, reference compound]
- R.F. = IC50 (resistant subline)/IC50 (wild-type cells) (LoVo OXP cells): 13
- IC50 (LoVo cells [2]): 1.1 ± 0.6 µM

SMILES: C1N2CN3CN1CP(C2)C3.Cc1cc(C)n(C(C(=O)OC(C)C)n2nc(C)cc2C)n1.F[P-](F)(F)(F)(F)F.[Cu+] [compound 4, [Cu(L^2OiPr)(PTA)]PF6]
- fold more effective than complex 2 (average IC50) [3]: 2 fold
- IC50 ([3]; read-out: average IC50 across the human cancer cell lines): 12.3 µM
- R.F. = IC50 (resistant subline)/IC50 (wild-type cells) (LoVo OXP cells): 1.9
- morphological changes (cell death mode) (LoVo cells [1]): no classical hallmarks of apoptosis
- S.I. = average IC50 normal cells/average IC50 for the malignant cells (HEK-293 cells; HEK-293 vs malignant cells): > 4.0
- IC50 (HEK-293 cells; read-out: IC50 (μM) ± S.D., HEK-293, MTT test, 72 h, non-tumor cells): > 50 µM
- IC50 (LoVo spheroids): 144 ± 7.8 µM
- IC50 (B-CPAP cells): 14.3 ± 0.9 µM
- IC50 (U-1285 cells): 11.9 ± 1.9 µM
- IC50 (MCF-7 cells): 14 ± 1.7 µM
- IC50 (LoVo cells [2]): 7.8 ± 1.5 µM
- IC50 (PSN-1 cells): 18.2 ± 0.8 µM
- reduction of PDI catalytic activity ([4]; highest tested dose (50 μM)): about 80%
- IC50 ([4]; read-out: IC50 for PDI inhibition, cell-free, Proteostat kit): 13.7 µM

— article PMC11605304 (RSC Medicinal Chemistry, 2024)
